# Experimental data reported in the EternaBench riboswitch data.
# Tested on: MS2 coat protein
# Test: apparent Kd, MS2 coat protein; higher = weaker binding; RNA-MaP array; FMN 200 µM where present
# Procedure, shortened: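 Stalled E. coli RNA polymerase transcribed the designs on Illumina sequencing-chip clusters. SNAP-549-labelled MS2 coat protein was titrated from 0.7 or 1.5 nM, doubling to 3 µM, without and then with constant ligand, in 100 mM Tris-HCl pH 7.5, 80 mM KCl, 4 mM MgCl2, BSA, DTT, yeast tRNA and Tween-20. Per-cluster binding curves were fitted to green signal normalised to red-channel RNA signal and control-cluster median Fmax. The apparent Kd is the median of the filtered fits.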
# [1] = designed as: ON switch for flavin mononucleotide, no ligand
# [2] = ligand present: flavin mononucleotide, designed as: ON switch for flavin mononucleotide
# [3] = designed as: OFF switch for flavin mononucleotide, no ligand
# [4] = ligand present: flavin mononucleotide, designed as: OFF switch for flavin mononucleotide
Sequence,apparent Kd [1],apparent Kd [2],apparent Kd [3],apparent Kd [4]
AGUCCGGAACAGAAGGACAUGAGGAUCACCCAUGUAGGAUAUGUUGUGCGGCGUUAGGGAGGUGCCUGCGUGUGGGCGGAUCUC,14.1 nM,6.56 nM,–,–
AGUCGGAGCAGAGGAUAUACAUGAGGAUCACCCAUGUAAAUGGAAGAAGCCUGGAAACAGGCAAUGUAGAAGGCUGCUCCGACA,–,–,132 nM,708 nM
AGUCGGAGCAGAGGAUAUACAUGAGGAUCACCCAUGUAAUUAAGUGAAGCCUGGAAACAGGCAAUGUAGAAGGCUGCUCCGACA,–,–,9.44 nM,51.7 nM
AGUCGGAGCAGAGGAUAUAUACAUGAGGAUCACCCAUGUAAAUGAAUGAGCUGGAAACAGCAAGUAUAGAAGGCUGCUCCGACA,–,–,15.2 nM,16 nM
AGUCGGAGCAGAGGAUAUAUACAUGAGGAUCACCCAUGUGACUGACUACGCUGGAAACAGCAUGUAUAGAAGGCUGCUCCGACA,–,–,448 nM,882 nM
AGUCGGAGCAGAGGAUAUUACAUGAGGAUCACCCAUGUAGGUACCAAUAGCUGGAAACAGCAAUGUAAGAAGGCUGCUCCGACA,–,–,259 nM,281 nM
AGUCGGCGAGGAUAUACAUGAGGAUCACCCAUGUGAGAGAAUAAAGUGAGUUAGACAAGUAGAAGGCGCUGACA,–,–,47.4 nM,415 nM
AGUCUGAGAGGAUAUACAUGAAAAAAAAAAGUUAGAUCCCUACAUGAGGAUCACCCAUGUAGAAGGCUCUGACA,–,–,19.2 nM,16.7 nM
AGUGACGACGAGGAUAUUCCGGUAGCCUACUAAGAAGAAGGUGUCACAUGAGGAUCACCCAUGUUUAGUUUCGC,–,–,141 nM,68.7 nM
AGUGCGUAUGUGAGGAUAUGCUGGUCCUUGGAUCAGCAGAAGGCACAUGAGGAUCACCCAUGUGGUGUCGUACU,–,–,253 nM,27.2 nM
AGUGGUGGAGGAUAUACAUGAGGAUCACCCAUGUAAAUCACACAUGUGGUCAAAGCAUGUAGAAGGCCACUACA,–,–,99.6 nM,109 nM
AGUGUCAUCGAGAAGGCCUCAACAUGAGGAUCACCCAUGUUGCAAAAUGGGAGGAUAUCGCGCAAAAAGCUACGUUUCGUAGCA,43.1 nM,6.96 nM,–,–
AGUGUCGGCACAGGAUAUGAGAUGCCGGCAGACAUGAGGAUCACCCAUGUAAGCGAACCGGGCAGUCAGAAGGGUGAUCGACGA,161 nM,29.7 nM,–,–
AGUGUCGGCACAGGAUAUGAGAUGCCGGCAGACAUGAGGAUCACCCAUGUAAGCGACCCAGGCAGUCAGAAGGGUGAUCGACAA,156 nM,44.4 nM,–,–
AGUGUGUGGCAGGAUAUGCGAUUUGUAGGUGUUGCAGAAGGGUCUACAUGAGGAUCACCCAUGUGUGCGGUUGA,–,–,283 nM,570 nM
AGUGUGUGGCAGGAUAUUCCGGUCGUGGGUCGGGAAGAAGGGUCUACAUGAGGAUCACCCAUGUGAGCGGUUGA,–,–,210 nM,241 nM
AGUGUUGGAGGAUAUACAUGAGGAUCACCCAUGUACAUCACACAGUAUAUCAAACCAUGUAGAAGGCCAAUACA,–,–,18.2 nM,36.4 nM
AGUUAAUAUCGAGGAUAUCCUCAUAAACAUGAGGAUCACCCAUGUUAACAUGGAGAAGGCGAUAUUAACAGCAUGUUACAUGCA,268 nM,20.2 nM,–,–
AGUUAAUAUCGAGGAUAUCCUCAUCUACAUGAGGAUCACCCAUGUAAGCAUGGAGAAGGCGAUAUUAACAGCAUGUUACAUGCA,112 nM,10.5 nM,–,–
AGUUAAUAUCGAGGAUAUCCUCUGAAACAUGAGGAUCACCCAUGUAGAAUGGGAGAAGGCGAUAUUAACAGCAUGUUACAUGCA,111 nM,48.6 nM,–,–
AGUUAAUAUCGAGGAUAUGUCUAGACACAUGAGGAUCACCCAUGUAUGUGUAUAGAAGGCGAAAAUAACAGCAUGUUACAUGCA,37.4 nM,19.9 nM,–,–

Sequence,apparent Kd [1],apparent Kd [2],apparent Kd [3],apparent Kd [4]
AGUUAAUAUCGAGGAUAUGUCUAGACACAUGAGGAUCACCCAUGUAUGUGUAUAGAAGGCGAUAUUAACAGCAUGUUACAUGCU,42.9 nM,16.4 nM,–,–
AGUUAGAUAGCGAUAUGAUCGAGAGAUCAUGUCGCUAAGUUUAGAAGGACAUGAGGAUCACCCAUGUAGGAUAUGGGAGUAGAA,149 nM,53.9 nM,–,–
AGUUGGCGAGGAUAUACAUGAGGAUCACCCAUGUGAAAUCGAGAAAAAAUAGGGAAAAGUAGAAGGCGCAGACA,–,–,10.3 nM,12.1 nM
AGUUGGCGAGGAUAUACAUGAGGAUCACCCAUGUGGUCCUGCGAUGGUGUCGCCCUUUGUAGAAGGCGCGGGUC,–,–,35 nM,28.1 nM
AUAAACAUGAGGAUCACCCAUGUGAGAAGGCGCAUUACUAUAUUUAUACACUUUAAUACUAACAGCGAGGAUAUCACCUCAUAA,–,–,15.8 nM,24.7 nM
AUAAAGCGAGGAUAUCGCGCGGAGUACAUGAGGAUCACCCAUGUGGUCCGCAGUCCUGCGCGAGAAGGCGCAUUCC,–,–,138 nM,54.2 nM
AUAAAUCAUGUAGGAUAUGCGUGGCGAAGCUAUGCAGAAGGACAUGAGGAUCACCCAUGUCUUUCCGUCUGCGUACAGACGGAA,–,–,33.4 nM,311 nM
AUAAUGAGAGGAUAUACAUGAGGAUCACCCAUGUUAUUAUCACGGCGAGCUCCAUUACGUAGAAGGCUCAUUUA,–,–,16.5 nM,44.7 nM
AUAAUGAGAGGAUAUACAUGAGGAUCACCCAUGUUAUUAUCACGUCGUGCUCCAUUACGUAGAAGGCUCAUUUA,–,–,22 nM,84.1 nM
AUAAUUAUAUAUUUCCCAAGAAUCAGAAGGCGUUACAUGAGGAUCACCCAUGUUUUGUAUAGUAACGAGGAUAUGAUAUGGAAA,–,–,16.3 nM,14.5 nM
AUAAUUUUAUAUAUCAUUUUAAUCAGAAGGCAUAACAUGAGGAUCACCCAUGUAAAUUAAUGUUAUGAGGAUAUGAUUUGGUUA,–,–,26.1 nM,147 nM
AUACAUGAGGAUCACCCAUGUAAUUAAUUAACUUGUAAGAUCAAGGAUAUCAGCUCGAAUAGAGCUGAGAAGGUGAUCACAUGU,179 nM,220 nM,–,–
AUACCACGAGGAUAUCGUCUAUUCCACAUGAGGAUCACCCAUGUUAUCCAUGUUUCGUUUCGAGAAGGCGUGUUUU,–,–,59.3 nM,41.5 nM
AUAGAAGACUAGAAGGACCUAGCUGUAUACCGUCGAGGUAUAUAGCUAGGUAGGAUAUGGGACAUGAGGAUCACCCAUGUCUUG,8.58 nM,7.58 nM,–,–
AUAGGGUGAGGAUAUCCAUCUGGAUCAGACUAGAUCCUGAUGGAGAAGGCACAUGAGGAUCACCCAUGUGAGUU,–,–,125 nM,151 nM
AUAGUCGGGAGAUAAACUCGUGCGGUAGAAGGGUGAUACUGGACAUGAGGAUCACCCAUGUGCACACAGGAUAUGCCCGCGAGC,83.6 nM,24.3 nM,–,–
AUAUAUAUAUCAGGAUAUGGACAGGCCUGUUCGUAUUGAGACAGUAACAUGAGGAUCACCCAUGUCCAGAAGGGAUAUAUAUAU,–,–,93.2 nM,55.1 nM
AUAUAUAUUAGAGGAUAUGUGUUCAUGUUACAUGAGGAUCACCCAUGUUUAGGUUGAUUGAUCUUACAGAAGGCUAUACAAUGA,–,–,97.2 nM,78.5 nM
AUAUAUAUUUAGAAGGACAUGAGGAUCACCCAUGUCGCUGGGCCCGGGAAACCGGGCCCGGCCAUGUAGGAUAUAGAUAUAUAU,–,–,6.72 nM,9.5 nM
AUAUCUUUAUCAGGAUAUGGACAGGCCUGUCCGUAUUGAGACAGUAACAUGAGGAUCACCCAUGUCCAGAAGGGAUCGAUGUAU,–,–,56.5 nM,45.8 nM
AUAUGAUAGAUAGGAUAUACAGAUAAAUAAUAAGUAGAAGGAUCAAAUGGAAAUUAUACAUGAGGAUCACCCAUGUUUUUGAAU,29 nM,22.4 nM,–,–
